Experimental data published in ChEMBL document CHEMBL3351414, “Novel 9'-substituted-noscapines: synthesis with Suzuki cross-coupling, structure elucidation and biological evaluation” (Eur J Med Chem, 2014).
pIC50: −log10 of the molar value. The source made the active and inactive calls. The calls are words filed in the database; no cut-off is given here.

What was measured:
HeLa [1] = assay: Induction of apoptosis in human HeLa cells assessed as reduction in Bcl-2 expression at 25 uM after 24 hrs by Western blot analysis; type: functional, cell-based
Procedure, shortened: (§1)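 HeLa cells treated 24 or 48 h at 25 µM, then lysed. 20 µg protein per lane was run on SDS-PAGE and transferred to PVDF. Membranes were probed 2 h at room temperature for cleaved caspase-9, caspase-3, cleaved PARP, Bcl-2, Mcl-1 or Bax, with peroxidase secondary antibody and ECL. β-Actin reprobe served as loading control.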

HT-29 = assay: Antiproliferative activity against human HT-29 cells assessed as reduction in cell viability after 72 hrs by MTT assay; type: functional, cell-based; conditions: HT-29, 72 h
Procedure, shortened: (§2)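 Cells kept in RPMI-1640 (Jurkat, SEM, RS4;11) or DMEM (A549, HeLa, IGROV-1, HT-29) with 10% FBS plus penicillin/streptomycin. 8×10^3 cells per well were left 18 h at 37 °C in 5% CO2. Medium was then replaced with fresh medium holding graded compound concentrations from 10 mM DMSO stocks. Cells were incubated 72 h and viability read by MTT. IC50 is the mean ± SEM from dose–response curves of at least three independent experiments.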

A549 = assay: Antiproliferative activity against human A549 cells assessed as reduction in cell viability after 72 hrs by MTT assay; type: functional, cell-based; conditions: A549, 72 h; procedure, shortened: as §2
HeLa [2] = assay: Cell cycle arrest in human HeLa cells assessed as accumulation at G2/M phase at 10 to 25 uM after 24 hrs by flow cytometry; type: functional, cell-based
Procedure, shortened: (§3)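 5×10^5 HeLa or Jurkat cells exposed to graded compound concentrations for 24 h. Cells were fixed in ice-cold 70% ethanol, lysed with RNase A/0.1% Triton X-100 buffer and stained with propidium iodide. DNA content was read by flow cytometry. Phase percentages are mean ± SEM of three independent experiments.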

IGROV-1 = assay: Antiproliferative activity against human IGROV1 cells assessed as reduction in cell viability after 72 hrs by MTT assay; type: functional, cell-based; conditions: IGROV-1, 72 h; procedure, shortened: as §2
[3] = Antiproliferative activity against human SEM cells assessed as reduction in cell viability after 72 hrs by MTT assay; type: functional, cell-based; procedure, shortened: as §2
HeLa [4] = assay: Downregulation of phosphorylated form of cdc25c protein level in human HeLa cells at 25 uM after 24 hrs by Western blot analysis; type: functional, cell-based
Procedure, shortened: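 HeLa cells treated 24 or 48 h at 25 µM, then washed in PBS and lysed 30 min on ice. 20 µg protein per lane was resolved on 7.5–15% SDS-PAGE and blotted to PVDF. Blots were probed for cyclin B, p-cdc2 Tyr15, cdc25C and γH2A.X, with β-actin reprobe as loading control and ECL detection.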

Jurkat [5] = assay: Antiproliferative activity against human Jurkat cells assessed as reduction in cell viability after 72 hrs by MTT assay; type: functional, cell-based; procedure, shortened: as §2
HeLa [6] = assay: Antiproliferative activity against human HeLa cells assessed as reduction in cell viability after 72 hrs by MTT assay; type: functional, cell-based; procedure, shortened: as §2
HeLa [7] = assay: Induction of apoptosis in human HeLa cells assessed as early apoptotic cells at 25 uM after 24 hrs using Annexin-V/PI staining by flow cytometry (reference value: 5.26 %); type: functional
Tubulin [8] = target: T1, Tubulin (Bos taurus, UniProt Q6B856+Q862L2+Q862F3); assay: Inhibition of bovine brain tubulin assessed as extent of assembly preincubated for 15 mins by turbidimetry
Procedure, shortened: (§4)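 Bovine brain tubulin at 10 µM (1.0 mg/mL) in 0.8 M monosodium glutamate pH 6.6 with 4% DMSO and varying compound was preincubated 15 min at 30 °C, then chilled. GTP was added to 0.4 mM final and the temperature jumped from 0 to 30 °C. Turbidity was followed at 350 nm, scoring either maximum rate or extent of assembly at 20 min.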

HeLa [9] = assay: Induction of apoptosis in human HeLa cells assessed as viable cells at 25 uM after 24 hrs using Annexin-V/PI staining by flow cytometry (reference value: 86.7 %); type: functional; conditions: read-out: Activity
HeLa [10] = assay: Induction of apoptosis in human HeLa cells assessed as mitochondrial membrane depolarization at 6.2 to 50 uM using JC-1 staining-based fluorescence assay; type: functional, cell-based; conditions: TDE = time-dependent effect
Procedure, shortened: (§5)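 Mitochondrial membrane potential was read with the JC-1 dye in HeLa cells after 24 or 48 h at graded concentrations. Data are mean ± SEM of three independent experiments.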

HeLa [11] = assay: Induction of apoptosis in human HeLa cells assessed as late apoptotic cells at 25 uM after 24 hrs using Annexin-V/PI staining by flow cytometry (reference value: 4.31 %); type: functional
HeLa [12] = assay: Induction of apoptosis in human HeLa cells assessed as reduction in Mcl-1 expression at 25 uM after 24 hrs by Western blot analysis; type: functional, cell-based; procedure, shortened: as §1
CCRF-CEM = assay: Antiproliferative activity against human CEM cells assessed as reduction in cell viability after 72 hrs by MTT assay; type: functional, cell-based
HeLa [13] = assay: Induction of apoptosis in human HeLa cells assessed as caspase 3 cleavage at 25 uM after 24 to 48 hrs by Western blot analysis; type: functional, cell-based; procedure, shortened: as §1
HeLa [14] = assay: Effect on cell morphology in human HeLa cells assessed as disorganization of actin filament at 25 uM after 24 hrs by confocal microscopy relative to control; type: functional, cell-based
Procedure, shortened: (§6)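 After 24 h at 25 µM, HeLa cells were stained with anti-PCM1 and Alexa-conjugated secondary antibody, with phalloidin-tetramethylrhodamine B for actin and DAPI for nuclei. Cells were imaged by confocal microscopy at 60×.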

HeLa [15] = assay: Induction of apoptosis in human HeLa cells assessed as reduction in Bcl-2 expression at 25 uM after 48 hrs by Western blot analysis; type: functional, cell-based; procedure, shortened: as §1
HeLa [16] = assay: Effect on cell morphology in human HeLa cells at 25 uM after 24 hrs using phalloidin staining by confocal microscopy; type: functional, cell-based; procedure, shortened: as §6
HeLa [17] = assay: Induction of apoptosis in human HeLa cells assessed as ROS production at 6.2 to 50 uM after 24 to 48 hrs using H2-DCFDA -based flow cytometry relative to control; type: functional, cell-based
Procedure, shortened: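 HeLa cells incubated 24 or 48 h at the indicated concentrations, stained with H2-DCFDA and analysed by flow cytometry. Data are mean ± SEM of three independent experiments.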

[18] = Antiproliferative activity against human RS4:11 cells assessed as reduction in cell viability after 72 hrs by MTT assay; type: functional, cell-based; conditions: RS4-11, 72 h; procedure, shortened: as §2
HeLa [19] = assay: Induction of apoptosis in human HeLa cells assessed as PARP cleavage at 25 uM after 24 to 48 hrs by Western blot analysis; type: functional, cell-based; procedure, shortened: as §1
Tubulin (Bos taurus) = Tubulin (Bos taurus) (UniProt Q6B856+Q862L2+Q862F3); assay: Displacement of [3H]colchicine from bovine brain tubulin at 500 uM after 10 mins by liquid scintillation counting
Jurkat [20] = assay: Cell cycle arrest in human Jurkat cells assessed as accumulation at G2/M phase after 24 hrs by flow cytometry; type: functional, cell-based; procedure, shortened: as §3
PBL = assay: Cytotoxicity against PHA-stimulated human PBLs assessed as reduction in cell growth; type: cell-based
Procedure, shortened: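 Peripheral blood lymphocytes from healthy donors, tested either resting (no PHA) or PHA-stimulated. Value is the concentration reducing cell growth by 50%, mean ± SEM of three separate experiments.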

Tubulin [21] = target: T1, Tubulin; assay: Inhibition of bovine brain tubulin assessed as rate of assembly preincubated for 15 mins by turbidimetry; procedure, shortened: as §4
HeLa [22] = assay: Induction of apoptosis in human HeLa cells assessed as mitochondrial membrane depolarization after 24 to 48 hrs using JC-1 staining-based fluorescence assay; type: functional, cell-based; procedure, shortened: as §5

pIC50 (HT-29) | pIC50 (A549) | pIC50 (Jurkat [5]) | pIC50 (HeLa [6]) | IC50 (Tubulin [8]) [µM] | pIC50 (CCRF-CEM) | Structure (SMILES) | Activity (HeLa [1]) | Activity (HeLa [2]) | pIC50 (IGROV-1) | pIC50 [3] | Activity (HeLa [4]) | Activity (HeLa [7]) [%] | viability at 25 µM (HeLa [9]) [%] | Activity (HeLa [10]) | Activity (HeLa [11]) [%] | Activity (HeLa [12]) | Activity (HeLa [13]) | Activity (HeLa [14]) | Activity (HeLa [15]) | Activity (HeLa [16]) | further results
4.47 | < 4.00 | 5.23 | 5.28 | > 400 | 5.06 | COc1ccc2c(c1OC)C(=O)O[C@@H]2[C@H]1c2c(c(C)c3c(c2OC)OCO3)CCN1C | Active | Active | 4.20 | 5.37 | Active | 12.5 | 9.8 | tde | 13.9 | Active | Active | Active | Active | Active | Activity (HeLa [17]): Active; pIC50 [18]: 4.80; Activity (HeLa [19]): Active; inhibition (Tubulin (Bos taurus)): 39%; Activity (Jurkat [20]): Dose-dependent effect; pIC50 (PBL): < 3.70; IC50 (Tubulin [21]): 220 µM; Activity (HeLa [22]): Dose-dependent effect
4.73 | 4.13 | 5.52 | 5.59 | > 400 | 5.55 | COc1ccc2c(c1OC)C(=O)O[C@@H]2[C@H]1c2c(c(Br)c3c(c2OC)OCO3)CCN1C | Active | Active | 4.11 | 5.74 | Active | 57.3 | 76.8 | tde | 44.7 | Active | Active | Active | Active | Active | Activity (HeLa [17]): Active; pIC50 [18]: 5.85; Activity (HeLa [19]): Active; inhibition (Tubulin (Bos taurus)): 34%; Activity (Jurkat [20]): Dose-dependent effect; pIC50 (PBL): 4.04; IC50 (Tubulin [21]): > 400 µM; Activity (HeLa [22]): Dose-dependent effect
4.60 | 4.65 | 5.29 | 4.89 | 120 | 4.93 | COc1ccc2c(c1OC)C(=O)O[C@@H]2[C@H]1c2c(c(-c3ccc(C)cc3)c3c(c2OC)OCO3)CCN1C | inactive | Active | 4.18 | 5.13 | Active | 14.3 | 5.88 | tde | 22.9 | inactive | Active | Active | Active | Active | Activity (HeLa [17]): Active; pIC50 [18]: 4.79; Activity (HeLa [19]): Active; inhibition (Tubulin (Bos taurus)): 64%; Activity (Jurkat [20]): Dose-dependent effect; pIC50 (PBL): < 3.70; IC50 (Tubulin [21]): 45 µM; Activity (HeLa [22]): Dose-dependent effect
